In ChEMBL document CHEMBL2375276, “Antibacterial oxazolidinone analogues having a N-hydroxyacetyl-substituted seven-membered [1,2,5]triazepane or [1,2,5]oxadiazepane C-ring unit” (Eur J Med Chem, 2013):
In brackets after ≈: the same amount, converted by molar mass.

What was measured:
Staphylococcus aureus [1] = assay: Ratio of linezolid ED50 to compound ED50 for methicillin-resistant Staphylococcus aureus SR3637 infected in iv dosed JCL/ICR mouse systemic infection model; assay type: functional
Method in brief: (§1)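 Five-week-old male JCL/ICR mice (20–25 g), five per group, infected intraperitoneally with 0.5 or 1.0 mL bacterial suspension (about 100 times the 50% lethal dose). Test and reference compounds given intravenously or orally 1 h after infection. Mortality followed over 7 days; ED50 with 95% confidence limits by the logit method.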

Staphylococcus aureus [2] = assay: Antibacterial activity against linezolid-resistant Staphylococcus aureus NRS271 assessed as growth inhibition by CLSI broth microdilution method; assay type: functional
Method in brief: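 MIC by CLSI broth microdilution in cation-adjusted Mueller-Hinton broth. Lowest concentration inhibiting growth taken as MIC.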

Staphylococcus aureus [3] = assay: Ratio of linezolid ED50 to compound ED50 for methicillin-resistant Staphylococcus aureus SR3637 infected in po dosed JCL/ICR mouse systemic infection model; assay type: functional; method in brief: as §1
MAO-A = target: T1, MAO-A (Rattus norvegicus, UniProt P21396); assay: Inhibition of MAO-A in rat forebrain using [14C]5-HT as substrate at 30 uM incubated for 20 mins prior to substrate addition measured after 5 mins by liquid scintillation counting analysis relative to control; assay type: tissue-based; settings: probe [14C]5-HT
T1 sequence (P21396 whole entry): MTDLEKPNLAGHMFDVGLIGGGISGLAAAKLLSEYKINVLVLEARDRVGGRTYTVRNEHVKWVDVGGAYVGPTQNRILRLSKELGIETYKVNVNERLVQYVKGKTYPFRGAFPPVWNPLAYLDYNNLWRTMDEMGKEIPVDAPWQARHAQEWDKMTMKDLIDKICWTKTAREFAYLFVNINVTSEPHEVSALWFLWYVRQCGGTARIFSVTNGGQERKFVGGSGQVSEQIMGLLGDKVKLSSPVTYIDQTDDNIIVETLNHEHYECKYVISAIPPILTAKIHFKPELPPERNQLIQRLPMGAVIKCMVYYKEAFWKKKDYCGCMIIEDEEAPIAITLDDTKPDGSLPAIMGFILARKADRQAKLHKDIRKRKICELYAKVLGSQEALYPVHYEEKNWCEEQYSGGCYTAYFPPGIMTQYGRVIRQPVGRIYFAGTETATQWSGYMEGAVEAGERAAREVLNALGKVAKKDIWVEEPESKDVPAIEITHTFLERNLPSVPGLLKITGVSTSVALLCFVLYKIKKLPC

Streptococcus pneumoniae = assay: Antibacterial activity against Streptococcus pneumoniae SR26207 clinical isolate assessed as growth inhibition by CLSI broth microdilution method; assay type: functional
Method in brief: (§2)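 MIC by CLSI broth microdilution in cation-adjusted Mueller-Hinton broth; S. pneumoniae medium supplemented with 5% lysed horse blood.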

Haemophilus influenzae = assay: Ratio of linezolid MIC to compound MIC for Haemophilus influenzae SR27914 clinical isolate; assay type: functional
Staphylococcus aureus [4] = assay: Ratio of linezolid MIC to compound MIC for Staphylococcus aureus SR20549 clinical isolate; assay type: functional
Staphylococcus aureus [5] = assay: Antibacterial activity against Staphylococcus aureus SR20549 clinical isolate assessed as growth inhibition by CLSI broth microdilution method; assay type: functional; method in brief: as §2
Moraxella catarrhalis = assay: Ratio of linezolid MIC to compound MIC for Moraxella catarrhalis SR26840 clinical isolate; assay type: functional
Cytochrome P450 3A4 = Cytochrome P450 3A4 (Homo sapiens, UniProt P08684); assay: Inhibition of human CYP3A4 assessed as terfenadine hydroxylation after 20 mins by LC/MS/MS analysis; assay type: ADME
Sequence of Cytochrome P450 3A4 (P08684 whole entry): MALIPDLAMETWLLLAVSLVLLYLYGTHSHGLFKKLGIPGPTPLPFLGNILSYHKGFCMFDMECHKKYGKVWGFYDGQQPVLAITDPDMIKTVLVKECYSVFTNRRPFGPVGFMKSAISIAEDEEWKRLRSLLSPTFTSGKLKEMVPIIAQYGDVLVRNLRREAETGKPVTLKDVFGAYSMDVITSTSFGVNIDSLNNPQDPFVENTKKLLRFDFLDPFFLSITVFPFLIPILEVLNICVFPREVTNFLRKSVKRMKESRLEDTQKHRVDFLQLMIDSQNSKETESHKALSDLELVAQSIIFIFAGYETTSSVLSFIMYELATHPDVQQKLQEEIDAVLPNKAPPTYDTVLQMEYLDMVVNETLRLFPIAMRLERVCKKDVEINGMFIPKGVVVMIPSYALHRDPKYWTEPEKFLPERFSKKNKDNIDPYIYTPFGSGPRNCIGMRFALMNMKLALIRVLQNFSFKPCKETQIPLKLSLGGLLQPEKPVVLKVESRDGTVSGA
Method in brief: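 Human liver microsomes (0.2 mg protein/mL) with 1 mM NADPH in 50 mM HEPES pH 7.4, 10 mM MgCl2, 0.1 mM EDTA. After centrifugation, supernatant metabolite measured by LC/MS/MS. Standard curve from authentic metabolite cocktail added to unincubated reaction mix.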

## COC(=S)NC[C@H]1CN(c2ccc(N3CCNN(C(=O)CO)CC3)c(F)c2)C(=O)O1
Staphylococcus aureus [1]
  Ratio ED50: 3
Staphylococcus aureus [2]
  MIC: 2 µg/mL (≈ 4.53 µM)
Staphylococcus aureus [3]
  Ratio ED50: 2
MAO-A
  inhibition at 5 min, 30 µM: 48.2%
Streptococcus pneumoniae
  MIC: 0.125 µg/mL (≈ 0.283 µM)
Haemophilus influenzae
  Ratio: 4
Staphylococcus aureus [4]
  Ratio: 4
Staphylococcus aureus [5]
  MIC: 0.25 µg/mL (≈ 0.566 µM)
Moraxella catarrhalis
  Ratio: 4
Cytochrome P450 3A4
  IC50: > 20 µM

## COC(=S)NC[C@H]1CN(c2cc(F)c(N3CCNN(C(=O)CO)CC3)c(F)c2)C(=O)O1
Staphylococcus aureus [2]
  MIC: 2 µg/mL (≈ 4.35 µM)
MAO-A
  inhibition at 5 min, 30 µM: 12.4%
Streptococcus pneumoniae
  MIC: ≤ 0.063 µg/mL
Haemophilus influenzae
  Ratio: 4
Staphylococcus aureus [4]
  Ratio: 4
Staphylococcus aureus [5]
  MIC: 0.25 µg/mL (≈ 0.544 µM)
Moraxella catarrhalis
  Ratio: 4
Cytochrome P450 3A4
  IC50: > 20 µM
